Test results as given in article PMC7439261 (ACS Omega, 2020).
pIC50: −log10 of the molar value. Values after ≈ are worked out from the molar mass of the structure shown. Values joined by “and” are separate entries in the source; they are usually repeats but may differ in a detail not shown here. Identical values can stand only once.

Key:
[1] = Sulforhodamine cytotoxicity assay, text summary over four cell lines; type: cell-based; conditions: human
In short: (§1)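 Cells were grown in EMEM with 10% FBS, 2 mM L-glutamine, 20 mM HEPES and antibiotics at 37 °C, 5% CO2. Passages were 4–20 for HeLa, MCF7 and Jurkat, and 2–5 for fibroblasts. Seeding per well for 24 h: HeLa 5×10^3, MCF7 and fibroblast 10^4, Jurkat 5×10^4. Test compound (0–200 mg/L, in DMSO) was added for 48 h. Cells were fixed with cold TCA, stained with 0.2% SRB, solubilised in 10 mM Tris and read at 492 nm. Camptothecin was the positive control. Triplicates, three independent experiments.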

H. pylori ATCC 43504 [2] = assay: Broth dilution bioassay MIC/MBC, ATCC 43504; type: cell-based; conditions: Helicobacter pylori; for MIC: ATCC43504, 48 h; for MBC: ATCC43504, 72 h
H. pylori OX.67 = assay: Broth dilution bioassay MIC/MBC, OX.67; type: cell-based, Helicobacter pylori; conditions: Helicobacter pylori; for MIC: OX.67, 48 h, H. pylori OX.67, broth dilution, 48 h; for MBC: OX.67, 72 h
[3] = Sulforhodamine cytotoxicity assay, fibroblast; type: cell-based; conditions: human, fibroblast cells derived from human foreskins
In short: as §1

H. pylori OX.63 = assay: Broth dilution bioassay MIC/MBC, OX.63; type: cell-based, Helicobacter pylori; conditions: Helicobacter pylori; for MIC: OX.63, 48 h, H. pylori OX.63, broth dilution, 48 h; for MBC: OX.63, 72 h
[4] = Sulforhodamine cytotoxicity assay, HeLa; type: cell-based; conditions: human, HeLa cells
In short: as §1

[5] = Sulforhodamine cytotoxicity assay, Jurkat; type: cell-based; conditions: human, Jurkat cells
In short: as §1

[6] = Sulforhodamine cytotoxicity assay, MCF7; type: cell-based; conditions: human, MCF7 cells
In short: as §1

H. pylori ATCC 51932 = assay: Broth dilution bioassay MIC/MBC, ATCC 51932; type: cell-based; conditions: Helicobacter pylori; for MIC: ATCC51932, 48 h; for MBC: ATCC51932, 72 h
[7] = tested on: H. pylori ATCC 43504 biofilm formation; assay: Biofilm formation inhibitory assay; type: cell-based, Helicobacter pylori; conditions: 48 h; for antibiofilm activity: at test concentrations (sub-MICs)
H. pylori OX.22 = assay: Broth dilution bioassay MIC/MBC, OX.22; type: cell-based; conditions: Helicobacter pylori; for MIC: OX.22, 48 h; for MBC: OX.22, 72 h
H. pylori OX.83 = assay: Broth dilution bioassay MIC/MBC, OX.83; type: cell-based, Helicobacter pylori; conditions: Helicobacter pylori; for MIC: OX.83, 48 h, H. pylori OX.83, broth dilution, 48 h; for MBC: OX.83, 72 h
H. pylori ATCC 43504 [8] = assay: Effect on morphology; type: cell-based, Helicobacter pylori
H. pylori ATCC 43504 [9] = assay: Time-killing assay; type: cell-based, Helicobacter pylori
In short: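 H. pylori ATCC 43504 in 10% NBS-supplemented Brucella broth in 96-well plates, by broth microdilution. Inoculum suspension 5×10^6 CFU/mL; DMSO final ≤2.5%. Test compound was used at concentrations from MIC to MBC, alongside an untreated control. Viability was counted by plate colony count at 0, 6, 12, 18, 24, 36 and 48 h.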

[10] = tested on: test strains of H. pylori; assay: Broth dilution bioassay MIC/MBC, text summary over test strains; type: cell-based; conditions: Helicobacter pylori; for MIC: ATCC51932
H. pylori OX.64 = assay: Broth dilution bioassay MIC/MBC, OX.64; type: cell-based, Helicobacter pylori; conditions: Helicobacter pylori; for MIC: OX.64, 48 h, H. pylori OX.64, broth dilution, 48 h; for MBC: OX.64, 72 h
[11] = target: H. pylori ATCC 43504 urease (Helicobacter pylori, UniProt P69996); assay: Urease inhibition, salicylate-hypochlorite method; type: biochemical; conditions: for slope ± SE: slope of dose-response curve of percentage of urease inhibition
In short: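 Crude H. pylori ATCC 43504 urease, 0.25 μg (0.04 U), in EDTA–sodium phosphate buffer pH 7.3, was preincubated with test compound at 37 °C for 90 min at 50 rpm. Urea solution (10 mM, as added) was then incubated for 30 min. Ammonia was measured by the salicylate–nitroprusside/alkaline hypochlorite method at 625 nm. Thiourea was the reference inhibitor. IC50 is molar. Triplicates, three independent experiments.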

[12] = 1/2 × MIC (NRG 50 mg/L, MCT 75 mg/L)

H. pylori ATCC 43504 urease, sequence (P69996 whole entry): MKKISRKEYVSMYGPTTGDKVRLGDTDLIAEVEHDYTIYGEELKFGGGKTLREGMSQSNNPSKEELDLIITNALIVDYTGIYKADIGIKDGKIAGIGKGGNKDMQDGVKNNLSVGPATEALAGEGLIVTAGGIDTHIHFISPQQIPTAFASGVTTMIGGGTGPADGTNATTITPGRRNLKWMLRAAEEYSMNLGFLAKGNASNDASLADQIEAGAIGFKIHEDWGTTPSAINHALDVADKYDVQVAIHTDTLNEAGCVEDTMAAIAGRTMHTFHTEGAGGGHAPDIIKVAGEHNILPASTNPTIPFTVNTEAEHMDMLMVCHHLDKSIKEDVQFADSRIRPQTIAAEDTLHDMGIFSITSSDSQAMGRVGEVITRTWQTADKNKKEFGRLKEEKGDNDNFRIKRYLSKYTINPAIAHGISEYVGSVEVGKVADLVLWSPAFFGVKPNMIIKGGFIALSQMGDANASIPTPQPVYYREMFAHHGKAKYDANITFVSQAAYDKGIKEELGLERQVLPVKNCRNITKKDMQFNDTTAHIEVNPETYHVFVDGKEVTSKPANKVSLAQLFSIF
H. pylori ATCC 43504 urease, sequence (P14916 whole entry partner): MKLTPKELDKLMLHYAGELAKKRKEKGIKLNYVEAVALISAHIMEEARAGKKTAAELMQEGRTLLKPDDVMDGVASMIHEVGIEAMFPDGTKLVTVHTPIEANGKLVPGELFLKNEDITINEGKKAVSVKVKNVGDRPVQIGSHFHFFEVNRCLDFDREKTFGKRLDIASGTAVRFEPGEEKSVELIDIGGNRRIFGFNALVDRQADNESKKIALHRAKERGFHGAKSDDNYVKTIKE

Compound | CC50 at 48 h [1] [µg/mL] | MIC (H. pylori ATCC 43504 [2]) [µg/mL] | MBC (H. pylori ATCC 43504 [2]) [µg/mL] | MIC (H. pylori OX.67) [µg/mL] | MBC (H. pylori OX.67) [µg/mL] | CC50 at 48 h [3] [µg/mL] | MIC (H. pylori OX.63) [µg/mL] | MBC (H. pylori OX.63) [µg/mL] | CC50 at 48 h [4] [µg/mL] | CC50 at 48 h [5] [µg/mL] | CC50 at 48 h [6] [µg/mL] | MIC (H. pylori ATCC 51932) [µg/mL] | MBC (H. pylori ATCC 51932) [µg/mL] | MIC (H. pylori OX.22) [µg/mL] | MBC (H. pylori OX.22) [µg/mL] | MIC (H. pylori OX.83) [µg/mL] | MBC (H. pylori OX.83) [µg/mL] | conversion to the coccoid form (H. pylori ATCC 43504 [8]; 500 mg/L) | MIC (H. pylori OX.64) [µg/mL] | MBC (H. pylori OX.64) [µg/mL] | also measured
O=c1cc(-c2ccc(O)c(O)c2)oc2cc(O)cc(O)c12 [LUT, luteolin] | 5.12 to 49.8 (≈ 17.9 to 174 µM) | 125 (≈ 437 µM) | 1250 (≈ 4370 µM) | 125 (≈ 437 µM) | 1250 (≈ 4370 µM) | 49.8 (≈ 174 µM) | 125 (≈ 437 µM) | 1250 (≈ 4370 µM) | 8.36 (≈ 29.2 µM) | 5.12 (≈ 17.9 µM) | 8.64 (≈ 30.2 µM) | 125 (≈ 437 µM) | 1250 (≈ 4370 µM) | 125 (≈ 437 µM) | 1250 (≈ 4370 µM) | 125 (≈ 437 µM) | 1250 (≈ 4370 µM) | 14.7% | 125 (≈ 437 µM) | 1250 (≈ 4370 µM) | antibiofilm activity [7]: did not show antibiofilm activity; conversion to the coccoid form (H. pylori ATCC 43504 [8]; 1000 mg/L): 87.5%; reduction of viability (H. pylori ATCC 43504 [9]; four times the MIC, 12 h): ~3 log10; MBC [10]: 1250 µg/mL (≈ 4370 µM); MIC [10]: 125 µg/mL (≈ 437 µM); pIC50 [11]: 3.40; slope ± SE [11]: 2.16 ± 0.080
O=c1c(O)c(-c2cc(O)c(O)c(O)c2)oc2cc(O)cc(O)c12 [MCT, myricetin] | 7.61 to 76.1 (≈ 23.9 to 239 µM) | 150 (≈ 471 µM) | 1250 (≈ 3930 µM) | 150 (≈ 471 µM) | 1250 (≈ 3930 µM) | 76.1 (≈ 239 µM) | 150 (≈ 471 µM) | 1250 (≈ 3930 µM) | 36.8 (≈ 116 µM) | 7.61 (≈ 23.9 µM) | 31.7 (≈ 99.6 µM) | 150 (≈ 471 µM) | 1250 (≈ 3930 µM) | 150 (≈ 471 µM) | 1250 (≈ 3930 µM) | 150 (≈ 471 µM) | 1250 (≈ 3930 µM) | 15% | 150 (≈ 471 µM) | 1250 (≈ 3930 µM) | reduction of biofilm formation [7, 12]: 39.5%; conversion to the coccoid form (H. pylori ATCC 43504 [8]; 1000 mg/L): 79%; reduction of viability (H. pylori ATCC 43504 [9]; at the MIC, 24 h): ~2.7 log10; reduction of viability (H. pylori ATCC 43504 [9]; eight times the MIC, 36 h): ~4.2 log10; MBC [10]: 1250 µg/mL (≈ 3930 µM); MIC [10]: 150 µg/mL (≈ 471 µM); pIC50 [11]: 4.20; concentration of complete inhibition of urease ([11]; Figure 5): 0.402 mM; slope ± SE [11]: 2.26 and 2.26 ± 0.070
O=C1C[C@@H](c2ccc(O)cc2)Oc2cc(O)cc(O)c21 [NRG, naringenin] | 46.6 to 133 (≈ 171 to 490 µM) | 100 (≈ 367 µM) | 1000 (≈ 3670 µM) | 100 (≈ 367 µM) | 1000 (≈ 3670 µM) | 133 (≈ 490 µM) | 100 (≈ 367 µM) | 1000 (≈ 3670 µM) | 65.2 (≈ 239 µM) | 46.6 (≈ 171 µM) | 93.7 (≈ 344 µM) | 100 (≈ 367 µM) | 1000 (≈ 3670 µM) | 100 (≈ 367 µM) | 1000 (≈ 3670 µM) | 100 (≈ 367 µM) | 1000 (≈ 3670 µM) | 16.5% | 100 (≈ 367 µM) | 1000 (≈ 3670 µM) | reduction of biofilm formation [7, 12]: 85.9%; reduction of biofilm formation ([7]; 1/4 × MIC (NRG 25 mg/L)): 52.7%; conversion to the coccoid form (H. pylori ATCC 43504 [8]; 1000 mg/L): 95%; reduction of viability (H. pylori ATCC 43504 [9]; at the MIC, 48 h): ~1 log10; reduction of viability (H. pylori ATCC 43504 [9]; five times the MIC, 24 h): ~2.5 log10; reduction of viability (H. pylori ATCC 43504 [9]; five times the MIC, 36 h): ~4 log10; MIC [10]: 100 µg/mL (≈ 367 µM); pIC50 [11]: 3.24; slope ± SE [11]: 1.38 ± 0.045
O=C(O)c1ccc(O)c(O)c1 [PCA, protocatechuic acid] | > 200 | 250 (≈ 1620 µM) | 1500 (≈ 9730 µM) | 250 (≈ 1620 µM) | 1500 (≈ 9730 µM) | > 200 | 250 (≈ 1620 µM) | 1500 (≈ 9730 µM) | > 200 | > 200 | > 200 | 250 (≈ 1620 µM) | 1500 (≈ 9730 µM) | 250 (≈ 1620 µM) | 1500 (≈ 9730 µM) | 250 (≈ 1620 µM) | 1500 (≈ 9730 µM) | not significantly different from that in the control group | 250 (≈ 1620 µM) | 1500 (≈ 9730 µM) | antibiofilm activity [7]: did not show antibiofilm activity; conversion to the coccoid form (H. pylori ATCC 43504 [8]; 1000 mg/L): 12%; reduction of viability (H. pylori ATCC 43504 [9]; at the MIC, 36 h): ~2 log10; reduction of viability (H. pylori ATCC 43504 [9]; four times the MIC, 48 h): ~6 log10; MIC [10]: 250 µg/mL (≈ 1620 µM); pIC50 [11]: 3.31; slope ± SE [11]: 2.00 ± 0.075
CC1(C)S[C@@H]2[C@H](NC(=O)[C@H](N)c3ccc(O)cc3)C(=O)N2[C@H]1C(=O)O [amoxicillin] | – | 0.031 (≈ 0.0848 µM) | 0.063 (≈ 0.172 µM) | 0.031 (≈ 0.0848 µM) | 0.125 (≈ 0.342 µM) | – | 0.063 (≈ 0.172 µM) | 0.25 (≈ 0.684 µM) | – | – | – | 0.063 (≈ 0.172 µM) | 0.125 (≈ 0.342 µM) | 0.063 (≈ 0.172 µM) | 0.25 (≈ 0.684 µM) | 0.063 (≈ 0.172 µM) | 0.25 (≈ 0.684 µM) | – | 0.031 (≈ 0.0848 µM) | 0.125 (≈ 0.342 µM) | –
